Most compounds without a hit are left out; they make up all but 1.7% or so of the library.
F508del corr: correctors of CFTR F508del function in bronchial epithelial cells; CFBE cells, YFP halide quenching; stimulated with forskolin plus potentiator P3; % fluorescence drop versus neutral controls; activity (quench increase), % at 7.58 µM; hit rate 0.36% among 350,000; AID 720511;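 active = mean added fluorescence quench of at least 8% versus neutral control, with both replicates also reaching 8%; inconclusive = only one of the mean or replicate conditions met; inactive = mean below 8% and not both replicates reaching 8%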;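 note: cells transiently co-express mutant CFTR-F508del with the halide-sensitive YFP; corrector assay measuring rescue of mutant channel to the surface after 24 h compound exposure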
Cneo AK release: causes C. neoformans cell lysis. adenylate kinase release luminescence, 4 h; normalised: neutral wells 0, clomiphene wells 100. lysis activity, % at 15 µM. hit rate 0.2% among 360,000. AID 651654;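 active = mean lysis activity across replicates of at least 80%, whatever share of replicates individually reach that level; inactive = mean lysis activity below 80%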
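Test system: log-phase Cryptococcus neoformans yeast cells. Input: 5 × 10^6 yeast cells/mL. Medium: fresh YPD growth medium. Doses: single dose. Incubation: static 4 h at 37 °C with compound, 1 h detection. Measured by: luminescent adenylate kinase detection reagent. Read-out: signal increase indicating cell lysis. Benchmarks: Clomiphene.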
rRNA inh HTS: inhibitors of bacterial rRNA selective over humanized ribosomes; E. coli WT GFP vs humanized-ribosome RFP mutants, fluorescence, 24 h; active compounds read low; DMSO median 0, no signal -100; GFP signal change (wild-type ribosome), % (concentration not given with the values); hit rate 1.6% among 350,000; AID 720706;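 active = significant combined selectivity score with lowered wild-type GFP, culture density cut under 30%, mutant RFP and density less affected; inactive = any of these conditions unmet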
CaV13 ICDI inh: Primary screen for inhibitors of IQ motif and Ca2+-dependent inactivation inhibitor domain binding in CACNA1D, Förster resonance energy transfer in living cells, … | HEK cells, CFP/YFP FRET ICDI-IQ, plate reader, 10 min; percent FRET-ratio fall versus neutral wells | inhibition, % at 12.3 µM | hit rate 0.098% among 340,000;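 active = mean replicate inhibition of at least 30% and at least 1% of replicates passing that level; inconclusive = only one of the two criteria is met; inactive = neither criterion is met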
AID977621: growth inhibition of wild-type GFP E. coli, dose response, H69 mutant RFP, cherry-pick; shares compounds with rRNA inh HTS; 1,900 tested, under 10 active; AID 977621; E. coli wild-type GFP strain growth, fluorescence, 24 h; activity change, negative = inhibition at 50 µM;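 active = Wild-type ribosome reporter drop at least double the humanized mutant ribosome reporter drop, growth loss under a set limit; inconclusive = no clear call, values can overlap the other calls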;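 note: wild-type GFP and H69 mutant RFP strains grown together 50/50 in each well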
AID977628: E. coli growth inhibition, wild-type GFP versus h24 humanized RFP strain, dose response, h24 mutant RFP vs wild-type GFP, cherry-pick. shares compounds with rRNA inh HTS. E. coli WT GFP strain growth, fluorescence, 24 h. activity change, negative = inhibition at 50 µM. 1,900 tested, under 10 active. AID 977628;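 active = compound lowering the normal-ribosome reporter at least twice as much as the humanized-ribosome reporter, growth loss under a set limit; inconclusive = no clear call, values can overlap the other calls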;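 note: wild-type GFP and h24 humanized RFP strains co-cultured 1 to 1 per well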
Of the large screens only hits and unclear results are named; the others gave an inactive call (follow-up assays come after a bar, where shown); ! = not confirmed by another sample.

C[C@@H]1CN([C@@H](C)CO)S(=O)(=O)c2ccc(Br)cc2O[C@H]1CN(C)C(=O)c1ccccc1	rRNA inh HTS -18.4! | AID977621 inactive | AID977628 inactive
Cc1ccc(Nc2nc(C(=O)NCC3CCCO3)cs2)cc1 (stereo not drawn)	rRNA inh HTS -42.4 (no result: Cneo AK release) | AID977621 inactive | AID977628 inactive
NC(=O)c1cc([N+](=O)[O-])ccc1Nc1ccccc1	none
C[C@@H]1CN([C@@H](C)CO)C(=O)c2cc(NC(=O)Cn3cnnn3)ccc2O[C@H]1CN(C)Cc1ccc(C(=O)O)cc1	none (no result: CaV13 ICDI inh)
CCOC(=O)c1cnc2c(ccc3ccccc32)c1NCCCN(C)C	rRNA inh HTS -26 | AID977621 inactive
COc1ccccc1CNC(=O)CSc1ccc(C)cc1	rRNA inh HTS -16.2 (no result: F508del corr, Cneo AK release) | AID977621 inactive
COc1cccc(OC)c1CNC(=O)CCSCc1ccccc1F	rRNA inh HTS -35 (no result: Cneo AK release) | AID977621 inactive | AID977628 inactive
CC(C)CC(NS(=O)(=O)OCC(Cl)(Cl)Cl)c1ccccc1 (stereo not drawn)	none
O=S(=O)(c1ccc(F)cc1)N1C[C@@H]2N[C@H](C1)C2c1ccc(/C=C/c2ccccc2)cc1 (stereo partly drawn)	rRNA inh HTS -27.7! (no result: Cneo AK release, CaV13 ICDI inh) | AID977621 inactive
Nc1ccccc1Nc1ccc([N+](=O)[O-])cc1[N+](=O)[O-]	rRNA inh HTS -24 (no result: F508del corr, Cneo AK release) | AID977621 inactive | AID977628 inactive
O=C(Nc1ncccn1)c1ccc([N+](=O)[O-])o1	rRNA inh HTS -18 (no result: Cneo AK release) | AID977621 inactive | AID977628 inconclusive
COc1ccc(OC)c(-c2nn(-c3ccccc3)cc2C(=O)N2CCc3ccccc3C2)c1	rRNA inh HTS -16.4 | AID977621 inactive
COc1ccc2c3c(n(C)c2c1)[C@H](CO)N(C(=O)C1CC1)CC31CCN(C(=O)Nc2cccc(F)c2)CC1	none (no result: Cneo AK release, CaV13 ICDI inh)
CC1Cc2cc(S(=O)(=O)N3CCN(c4ccc(Cl)cc4)CC3)ccc2N1C(=O)C1CC1 (stereo not drawn)	none
O=C(C[n+]1cc(-c2ccc(F)cc2)n2c1CCC2)Nc1nc(-c2ccccc2)cs1	none (no result: F508del corr, rRNA inh HTS)
COCCNC(=O)c1noc2c1CCc1cc(OC)ccc1-2	none (no result: F508del corr, rRNA inh HTS)
Cc1ccc(-c2cnc3c(c2)C(=O)N([C@H](C)CO)C[C@@H](C)[C@H](CN(C)C(=O)c2ccccc2)O3)cc1	none (no result: CaV13 ICDI inh)
C[C@H](CO)N1C[C@H](C)[C@H](CN(C)C(=O)Nc2ccc(F)cc2)Oc2c(NC(=O)Nc3ccccc3)cccc2C1=O	rRNA inh HTS -23 (no result: CaV13 ICDI inh) | AID977621 inactive | AID977628 inconclusive
CC(C)CNC(=O)c1cccc(NC(=O)C(C)Oc2ccccc2)c1 (stereo not drawn)	rRNA inh HTS -24 (no result: Cneo AK release) | AID977621 inactive | AID977628 inactive
O=C(COc1ccccc1Cl)Nc1nc(-c2ccncc2)cs1	rRNA inh HTS -20 | AID977621 inactive | AID977628 inactive
C[C@H](NC(=O)c1ccccc1)C(=O)Nc1nc(-c2ccccn2)cs1	none (no result: Cneo AK release)
O=C(NCc1ccccc1)c1ccc2c(c1)OCCO2	none (no result: F508del corr, rRNA inh HTS)
C[C@@H]1CN([C@H](C)CO)C(=O)c2cc(N(C)C)ccc2O[C@@H](C)CCCCO[C@H]1CN(C)Cc1ccncc1	none (no result: Cneo AK release, CaV13 ICDI inh)
O=C(COC(=O)c1ccccc1NC(=O)c1ccco1)NC1CC1	none (no result: Cneo AK release)
O=C(Nc1cccc2ccccc12)c1ccc([N+](=O)[O-])o1	rRNA inh HTS -19 | AID977621 inconclusive
COC(=O)CC1COc2ccccc2N1C(=O)c1ccc(Br)cc1 (stereo not drawn)	rRNA inh HTS -25 | AID977621 inactive | AID977628 inactive

Bioassay records as filed in PubChem.
